# Like-named read-outs stand apart in the source and are kept apart here. Square brackets hold non-standard residues; d marks the D form. Ends that are not written are not given here. Peptide text beside a SMILES is read from it. pT = C[C@@H](OP(=O)(O)O)[C@H](N)C(=O)O
# Experiments:
# [1] = molecular target: X. laevis class B Survivin (xl wt, xSurvivin-B) (Xenopus laevis, UniProt Q8JGN5); test: ITC binding of histone H3 peptides to Xenopus Survivin class B wild type; conditions: pH 8.2, 25°C, HEPES:citric acid:Ches, 10 mM β-mercaptoethanol, single-site model, n/b = no binding
# X. laevis class B Survivin (xl wt, xSurvivin-B), sequence (Q8JGN5 whole entry): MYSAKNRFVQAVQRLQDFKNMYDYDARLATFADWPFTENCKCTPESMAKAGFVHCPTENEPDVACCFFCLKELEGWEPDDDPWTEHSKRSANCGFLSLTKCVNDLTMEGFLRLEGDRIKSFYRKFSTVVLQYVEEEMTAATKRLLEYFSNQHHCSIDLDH
# [2] = molecular target: human Survivin H80R (Homo sapiens, UniProt O15392, H80R); test: ITC binding of histone H3 peptides to human Survivin H80R; conditions: pH 6.8, 25°C, HEPES:citric acid:Ches, 10 mM β-mercaptoethanol, single-site model, n/b = no binding
# human Survivin H80R, sequence (O15392 whole entry H80R): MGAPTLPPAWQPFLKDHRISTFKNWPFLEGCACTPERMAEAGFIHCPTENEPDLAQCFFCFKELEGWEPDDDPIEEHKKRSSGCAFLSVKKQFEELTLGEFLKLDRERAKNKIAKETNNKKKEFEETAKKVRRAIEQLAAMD
# Method in brief: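 Mutant human Survivin from bacteria, Ni2+-resin purified, octahistidine tag removed by thrombin, then Superdex200. ITC at pH 6.8 in citric acid–Ches–HEPES buffer, 25°C. 1.2 mM histone H3 tail peptide titrated into 0.1 mM protein over sixteen injections 180 s apart. Kd from a single-site fit with stoichiometry, ΔH and Ka variable, using a baseline offset for dilution heats.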
# [3] = molecular target: human Survivin K62A (Homo sapiens, UniProt O15392, K62A); test: ITC binding of histone H3 peptides to human Survivin K62A
# human Survivin K62A (Homo sapiens, UniProt O15392, K62A), sequence (O15392 whole entry K62A): as the sequence (O15392 whole entry H80R) above, with K62A, R80H counted along it
# Method in brief: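 ITC at pH 7.8 with recombinant human Survivin K62A (bacterially expressed, His tag thrombin-cleaved, gel-filtered) binding H3T3ph(1-4) and unmodified H3(1-4) peptides. Syringe peptide 1.2 mM, cell protein 0.1 mM, sixteen injections 180 s apart. Kd from a single-binding-site model with stoichiometry, ΔH and Ka variable. Baseline offset corrects for heats of dilution.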
# [4] = molecular target: human Survivin (hs wt, class A) (Homo sapiens, UniProt O15392); test: ITC binding of histone H3 peptides to human Survivin wild type
# human Survivin (hs wt, class A), sequence (O15392 whole entry): as the sequence (O15392 whole entry H80R) above, with R80H counted along it
# [5] = molecular target: human Survivin H80A (human) (UniProt O15392); test: ITC
# human Survivin H80A (human), sequence (O15392 whole entry H80A): as the sequence (O15392 whole entry H80R) above, with R80A counted along it
# [6] = molecular target: human Survivin K62A (human) (UniProt O15392); test: ITC
# human Survivin K62A (human), sequence (O15392 whole entry K62A): as the sequence (O15392 whole entry H80R) above, with K62A, R80H counted along it
# [7] = molecular target: human Survivin wild type (human) (UniProt O15392); test: ITC
# human Survivin wild type (human), sequence (O15392 whole entry): as the sequence (O15392 whole entry H80R) above, with R80H counted along it
# [8] = molecular target: T1, human Survivin wild type (human, UniProt O15392 1-142); test: ITC
# T1 sequence (O15392 whole entry): as the sequence (O15392 whole entry H80R) above, with R80H counted along it
# [9] = molecular target: T2, Xenopus laevis class B Survivin R89H (X. laevis, UniProt Q8JGN5 1-160, R89H); test: ITC
# T2 sequence (Q8JGN5 whole entry R89H): as the sequence (Q8JGN5 whole entry) above, with R89H counted along it
# [10] = molecular target: T1, human Survivin wild type; test: ITC; remark: listed apart in the source
# [11] = molecular target: T1, human Survivin wild type; test: ITC; remark: listed apart in the source
# [12] = molecular target: human Survivin K62A (human, UniProt O15392 1-142, K62A); test: crystal structure
# human Survivin K62A (human, UniProt O15392 1-142, K62A), sequence (O15392 whole entry K62A): as the sequence (O15392 whole entry H80R) above, with K62A, R80H counted along it
# [13] = molecular target: T1, human Survivin wild type; test: ITC; remark: listed apart in the source
# [14] = molecular target: T1, human Survivin wild type; test: ITC; remark: listed apart in the source
# [15] = molecular target: T1, human Survivin wild type; test: ITC; remark: listed apart in the source
# [16] = molecular target: T2, Xenopus laevis class B Survivin R89H; test: ITC; remark: listed apart in the source
# [17] = molecular target: T1, human Survivin wild type; test: ITC; remark: listed apart in the source
molecule,measurement,setting,value
C[C@H](N)C(=O)N[C@@H](CCCNC(=N)N)C(=O)N[C@H](C(=O)N[C@@H](CCCCN)C(=O)N[C@@H](CCC(N)=O)C(=O)N[C@H](C(=O)N[C@@H](C)C(=O)N[C@@H](CCCNC(=N)N)C(=O)N[C@@H](CCCCN)C(=O)N[C@@H](CO)C(=O)N[C@H](C(=O)NCC(=O)O)[C@@H](C)O)[C@@H](C)O)[C@@H](C)O [H3T3(1-12)],Kd (dissociation constant),[1],n/b
same,Kd (dissociation constant),[2],n/b
C[C@H](N)C(=O)N[C@@H](CCCNC(=N)N)C(=O)N[C@H](C(=O)N[C@@H](CCCCN)C(=O)O)[C@@H](C)O [H3T3(1-4)] (H-ARTK-OH),Kd,[3],31.3 ± 2 µM
same,Kd,[4],60.6 ± 4 µM
"histone H3 N-terminal peptide ARTK, unmodified",Kd,[5],236 µM
same,dH,[5],-3300 cal/mol
same,stoichiometry N,[5],0.99
same,Kd,[6],31.3 µM
same,dH,[6],-4610 cal/mol
same,stoichiometry N,[6],1.22
"ARTK [histone H3 N-terminal peptide ARTK, unmodified]",Kd,[7],60.6 µM
same,dH,[7],-3160 cal/mol
same,stoichiometry N,[7],1.27
"ARTKQTARKSTG [histone H3 N-terminal peptide ARTKQTARKSTG, unmodified]",Kd,[8],21 ± 1.8 µM
same,dH,[8],-1890 ± 40 cal/mol
same,stoichiometry N,[8],1.56 ± 0.02
same,Kd,[9],12.9 ± 1.4 µM
same,dH,[9],-2720 ± 60 cal/mol
same,stoichiometry N,[9],1.34 ± 0.02
same,Kd,[10],30.2 ± 1.2 µM
same,dH,[10],-3430 ± 50 cal/mol
same,stoichiometry N,[10],1.32 ± 0.01
same,Kd,[11],21.4 ± 3.2 µM
same,dH,[11],-4320 ± 230 cal/mol
same,stoichiometry N,[11],1.37 ± 0.04
same,binding result,[12],binds
same,Kd,[13],9.67 ± 0.31 µM
same,dH,[13],-2790 ± 20 cal/mol
same,stoichiometry N,[13],1.29 ± 0.01
same,Kd,[14],13.3 ± 0.7 µM
same,dH,[14],-3210 ± 50 cal/mol
same,stoichiometry N,[14],1.36 ± 0.01
same,Kd,[15],11.8 ± 1 µM
same,dH,[15],-2490 ± 60 cal/mol
same,stoichiometry N,[15],1.26 ± 0.01
same,Kd,[16],5.21 ± 0.39 µM
same,dH,[16],-2690 ± 40 cal/mol
same,stoichiometry N,[16],1.15 ± 0.01
same,Kd,[17],17.1 ± 0.8 µM
same,dH,[17],-3320 ± 50 cal/mol
same,stoichiometry N,[17],1.33 ± 0.01
"AR[pT]K [histone H3 N-terminal peptide ARTphK, phosphorylated on T3]",Kd,[7],61.7 µM
same,dH,[7],-2120 cal/mol
same,stoichiometry N,[7],1.05
"AR[pT]KQTARKSTG [histone H3 N-terminal peptide ARTphKQTARKSTG, phosphorylated on T3]",dH,[8],-670 ± 50 cal/mol
same,stoichiometry N,[8],1.35 ± 0.06
same,dH,[9],-870 ± 15 cal/mol
same,stoichiometry N,[9],1.04 ± 0.01
same,dH,[10],-4130 ± 220 cal/mol
same,stoichiometry N,[10],1.23 ± 0.02
same,dH,[11],-6850 ± 20 cal/mol
same,stoichiometry N,[11],1.01 ± 0.002
same,dH,[13],-4880 ± 30 cal/mol
same,stoichiometry N,[13],1.03 ± 0.002
same,dH,[14],-4650 ± 50 cal/mol
same,stoichiometry N,[14],1.12 ± 0.01
same,dH,[15],-5640 ± 20 cal/mol
same,stoichiometry N,[15],1.13 ± 0.001
same,dH,[16],-4570 ± 40 cal/mol
same,stoichiometry N,[16],1.09 ± 0.004
same,dH,[17],-4720 ± 60 cal/mol
same,stoichiometry N,[17],1.2 ± 0.01
